Screening data deposited in PubChem BioAssay by Sanford-Burnham Center for Chemical Genomics.
Scp1 inh = Scp-1 (human) phosphatase inhibition; Q9GZU7; 340,000 compounds, 0.88% hits; inhibition, % at 20 µM; AID 493091; Recombinant Scp1, phosphopeptide, malachite green phosphate absorbance;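 active means inhibition above about 50% at 20 µM, limit read from the data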;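 further: plate controls were DMSO wells with enzyme for no effect and wells lacking enzyme for full effect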
Target sequence (Q9GZU7 76-261 limits assumed): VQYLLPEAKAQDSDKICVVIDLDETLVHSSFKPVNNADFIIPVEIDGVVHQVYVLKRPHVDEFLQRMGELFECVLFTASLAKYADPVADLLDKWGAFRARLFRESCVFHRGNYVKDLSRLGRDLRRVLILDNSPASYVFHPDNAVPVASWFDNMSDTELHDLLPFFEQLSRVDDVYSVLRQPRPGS
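System: SCP-1 catalytic domain; Reagent: Phospho 17-mer peptide substrate; Doses: one concentration, 20 µM, with 1.0% DMSO; Incubation: 45 min room-temperature reaction, 5 min colour, 30 min stabiliser; Signal: Phosphate-binding colour reagent, absorbance read at 630 nm.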
DNMT1 inh = blocks human DNA methyltransferase DNMT1. 360,000 compounds, 0.83% hits. P26358. inhibition (reported as % activation of signal), % at 10 µM. DNMT1 molecular beacon, Hinp1I cleavage, fluorescence; in the data active means inhibition above about 50%
SUMO1 PPI mod = modulators of human SUMO1-mediated protein-protein interactions; P63165; SUMO1 binding to a labelled peptide, TR-FRET, 1 h; inhibition, % at 20 µM; 360,000 compounds, 0.33% hits; in the data active means inhibition above about 37%
Target sequence (P63165 whole entry, looked up): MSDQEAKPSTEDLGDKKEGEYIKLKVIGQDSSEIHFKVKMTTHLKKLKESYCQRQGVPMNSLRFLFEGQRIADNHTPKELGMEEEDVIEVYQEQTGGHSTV
STEP block = inhibitors of human striatal-enriched phosphatase STEP; P54829; recombinant STEP, OMFP fluorogenic substrate, fluorescence; inhibition, % at 20 µM; 360,000 compounds, 0.25% hits;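 active means inhibition at 20 µM, scaled per plate between control wells, above about 37%, limit read from the data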;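 further: 0% = DMSO with enzyme and substrate and 100% = substrate only without enzyme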
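material = STEP tyrosine phosphatase | reagent = fluorogenic phosphatase substrate OMFP at 25 µM final | doses = single compound dose of 20 µM, 1% DMSO final | schedule = 20 min reaction, room temperature, in the dark | measured by = fluorescence, 480/540 nm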
LMPTP inh = blocks human LMPTP phosphatase | P24666 | recombinant LMPTP-A, OMFP fluorogenic substrate, fluorescence intensity | inhibition, % at 20 µM | 360,000 compounds, 0.22% hits | AID 651560;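 active means compounds that cut the enzyme signal by at least half of the control window in the single-dose screen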;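 further: plate controls were DMSO wells with enzyme plus substrate for no effect and substrate without enzyme for full effect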
Target sequence (P24666 whole entry, looked up): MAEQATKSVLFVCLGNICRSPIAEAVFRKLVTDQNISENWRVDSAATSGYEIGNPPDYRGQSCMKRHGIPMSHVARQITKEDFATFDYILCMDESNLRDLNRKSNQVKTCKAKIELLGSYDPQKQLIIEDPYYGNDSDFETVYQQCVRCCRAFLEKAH
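material = LMPTP-A | quantity = 0.625 nM enzyme | reagent = OMFP substrate, 400 µM final | buffer or medium = Bis-Tris pH 6.0, DTT, detergent | detection = endpoint fluorescence intensity from OMFP dephosphorylation | dosing = single 20 µM dose | read-out basis = % inhibition relative to no-enzyme and uninhibited control wells | control set = no-enzyme and uninhibited controls | timing = 50 min at room temperature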
DNMT1 confirm = DNMT1 inhibition confirmation, single concentration; 2,300 compounds, 8% hits; inhibition, % at 10 µM; DNMT1 molecular beacon HinP1I cleavage, fluorescence; shares compounds with DNMT1 inh;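 active means average inhibition of at least 30% in the single-concentration confirmation test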
DNMT1 interf = shows spectral interference in the DNMT1 beacon assay | shares compounds with DNMT1 inh | DNMT1 molecular beacon spectral interference counterscreen, fluorescence 485/520 | activation (fluorescence interference), % at 10 µM | 2,300 compounds, 1% hits | AID 602387;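 active means activation of at least 30% at 10 µM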;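 further: DNMT1 catalytic domain with a HinP1I cleavage step and a FAM/dabcyl DNA beacon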
* = called active by the depositor; · = no result given. Rows were chosen to be rich in hits. Some 1.7% of all compounds tested hit in one or more screens of this group.

SMILES	Scp1 inh	DNMT1 inh	SUMO1 PPI mod	STEP block	LMPTP inh	DNMT1 confirm	DNMT1 interf
CCN1CCc2nc(NC(=O)C(c3ccccc3)c3ccccc3)sc2C1	4	63*	-16	0	2	1	4
Cc1nn(CC(=O)Nc2ccc3c(c2)nc2n3CCN(C3CCCCC3)C2)c(=O)c2ccccc12	-7	80*	1	3	25	0	1
Clc1ccc(-c2cccc3nccn23)c(Cl)c1	·	5	-8	-1	2	·	·
CN(CC(=O)Nc1ccccc1Cl)C(=O)COC(=O)c1ccc([N+](=O)[O-])s1	5	65*	16	2	-1	-2	-6
CCc1ccccc1NC(=O)CSc1ccsc1[N+](=O)[O-]	48	53*	-15	3	7	5	2
Cc1cc(C)c(C)c(S(=O)(=O)N2CCN(c3ncnc4ccccc34)CC2)c1C	5	75*	7	6	9	0	2
O=C(Nc1ccc(S(=O)(=O)NCc2ccco2)cc1)c1cccc(F)c1	34	84*	5	8	1	8	7
CCCC(=O)Nc1ccc2nc(SCC(=O)Nc3ccc(N4CCOCC4)c(Cl)c3)sc2c1	15	-8	-4	0	2	·	·
S=C(NCc1ccco1)NCc1ccco1	4	50	5	13	9	1	-1
Cc1ccc(-c2nnc(SCC(=O)Nc3sc(C)c(C)c3C#N)n2C)cc1	-9	52*	-1	-8	-1	3	-4
COc1ccccc1C#Cc1cnc2c(c1)C(=O)N([C@H](C)CO)C[C@H](C)[C@@H](CN(C)S(=O)(=O)c1cn(C)cn1)O2	·	100*	-2	-1	-2	7	9
C/C(NCCc1ccccc1)=C1/CCOC1=O	·	4	4	-2	0	·	·
CC1(C)OCC(CNC(=O)c2[nH]c(C(F)(F)F)nc2-c2ccccc2)O1 (stereo unspecified)	·	6	2	-2	-1	·	·
Cc1nnc(NC(=O)C2CC(=O)N(c3ccc4c(c3)OCCO4)C2)s1 (stereo unspecified)	1	6	-4	-2	0	·	·
O=C(CN1C(=O)C(c2ccc(F)cc2)=NC12CCCC2)Nc1ccc(F)cc1	-1	2	5	-3	-1	·	·
COc1cccc(NC(=O)C2(C)CCN2Cc2ccc(SC)cc2)c1 (stereo unspecified)	·	-3	-1	2	1	·	·
Cc1ccc(/C=C/C(=O)N2CCN(S(=O)(=O)c3cccs3)CC2)o1	-5	0	9	-2	0	·	·
CCCN(CC(=O)Nc1ccccc1OC)C(=O)CN1C(=O)NC(C)(C)C1=O	·	3	1	2	-1	·	·
Cc1ccc2nc(N(CCCN(C)C)C(=O)c3ccc4ncsc4c3)sc2c1	-4	-1	-4	-1	-2	·	·
CCC(CO)Oc1cc(NC(=O)c2ccccc2N)c2ncn(C(C)C)c2c1 (stereo unspecified)	1	-7	6	-3	-1	·	·
O=C(Cc1ccccc1)NCC(=O)OCc1cccc([N+](=O)[O-])c1	1	1	-26	2	0	·	·
O=C(Nc1ccc(S(=O)(=O)Nc2nccs2)cc1)c1ccncc1	·	3	-4	-3	-1	·	·
CCNc1ccc(Br)cc(C(=O)/C=C/c2ccc(Cl)cc2)c1=O	-17	66*	20	2	22	4	1
O=C(Nc1ccc(N2CCCC2)cc1)c1cccc(F)c1	3	65*	0	4	10	2	4
Cc1ccc(C)c(Cn2nnc3c(=O)[nH]c(C(=O)NCc4ccco4)nc32)c1	-2	52*	8	2	0	11	3
SMILES	Scp1 inh	DNMT1 inh	SUMO1 PPI mod	STEP block	LMPTP inh	DNMT1 confirm	DNMT1 interf
CCc1nc2ccc(C(=O)Nc3ccc(NC(C)=O)cc3)cn2c1N(C)CCC(C)C	·	-8	2	1	2	·	·
COc1cccc(NC(=O)CSc2nnc(-c3ccco3)c(-c3ccco3)n2)c1	66*	87*	26	9	3	2	0
COc1cc2c(C#N)c(N3CCCC3)nc(N)c2c(N)n1	0	99*	56*	18	29	3	4
CCN(CC)C(=O)C1=C(C)N(CCCN2CCCC2=O)C(=O)C(CC(=O)NCc2cccc3ccccc23)C1 (stereo unspecified)	·	2	5	-1	-2	·	·
c1cc2ccc3ccc(-n4cnnn4)c4ccc(c1)c2c34	27	60*	-3	1	13	5	4
NC(=O)CC(NC(=O)Cc1ccc(Br)cc1)c1ccc(NC2CCCC2)c([N+](=O)[O-])c1 (stereo unspecified)	-6	54*	-12	3	2	3	2
CC(=O)c1sc2nc(-c3ccco3)ccc2c1N	79*	67*	29	15	20	5	7
CC(C)c1onc(C(=O)NC(C)c2ccccc2)c1[N+](=O)[O-] (stereo unspecified)	-3	92*	-4	2	0	2	1
Cc1cc2nc(-c3ccc(SCC(=O)Nc4ccc(S(=O)(=O)N5CCCC5)cc4)nc3)[nH]c2cc1C	-5	66*	-4	-3	5	-7	-13
CCOc1ccc(N=c2cc(-c3ccc(OC)cc3)oc3ccccc23)cc1	14	95*	-4	1	9	2	4
CN(C(=O)COC(=O)c1cccs1)c1ccccc1	·	2	8	3	0	·	·
COc1ccc(O)c(C(c2c(C)[nH][nH]c2=O)c2c(C)[nH][nH]c2=O)c1	1	53*	43*	2	9	1	-2
COc1cc(CCN(C(C)=O)C2C(=O)Nc3ccccc3N=C2c2ccc3c(c2)OCO3)cc(OC)c1 (stereo unspecified)	·	-2	0	1	-1	·	·
O=C(c1cccc(C(F)(F)F)c1)C1CCCN(C(=O)c2cc(C3CC3)[nH]n2)C1 (stereo unspecified)	-3	-2	2	2	2	·	·
O=C(COc1ccc(S(=O)(=O)N2CCCC2)cc1)NCc1ccccn1	-5	1	-4	3	0	·	·
CC(=O)NCCc1c(C)n(Cc2ccccc2)c2ccccc12	-8	-1	0	1	1	·	·
CCc1nnc(SCC(=O)NCCC2=CCCCC2)nc1CC	-2	0	1	-2	1	·	·
O=C(CSc1nc2cc(C(=O)O)ccc2c(=O)n1-c1ccc(F)cc1)Nc1ccc(F)c(F)c1F	-4	0	6	1	-2	·	·
